Experimental data taken from publication PMC10373209 (ACS Omega, 2023).
Entries after “also recorded” stand apart in the source; their conditions may differ.

Assays:
Taq DNA polymerase = Taq DNA polymerase (Thermus aquaticus, UniProt P19821); assay: Taq DNA polymerase inhibition; assay type: biochemical; conditions: for inhibitory activity against Taq DNA polymerase (in words): PCR assay
SRP-ΔΔΔΔ (ΔΔΔΔpdr) = assay: Yeast growth inhibition dose-response, SRP-ΔΔΔΔ; assay type: cell-based, Saccharomyces cerevisiae; conditions: 1–128 μM range
Summary of the method: (§1)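 S. cerevisiae haploid MATa deletion strains (wild-type reference BY4741) were grown in YPD at 25 °C. In a broth microdilution assay, an inoculum of OD620 0.001 (~25,000 cells/mL) was exposed to test compound at 1–128 μM in 1:2 serial dilutions. The zero control was eight technical replicates of 1% (v/v) DMSO.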

[1] = biological target: M-MLV Reverse Transcriptase (RT-MMLV) (Moloney murine leukemia virus, UniProt P03355); assay: Retrotranscription inhibition; assay type: biochemical, myeloid murine leukemia virus
Δrad9 Δrad52 (ΔΔrad) = assay: Yeast growth inhibition dose-response, Δrad9 Δrad52; assay type: cell-based, Saccharomyces cerevisiae; conditions: for cytotoxicity in ΔΔrad (in words): 1–128 μM range; for DNA damage in S. cerevisiae (in words): inferred from hypersensitivity of Δrad9 Δrad52
Summary of the method: as §1

Chain of Taq DNA polymerase (P19821 whole entry): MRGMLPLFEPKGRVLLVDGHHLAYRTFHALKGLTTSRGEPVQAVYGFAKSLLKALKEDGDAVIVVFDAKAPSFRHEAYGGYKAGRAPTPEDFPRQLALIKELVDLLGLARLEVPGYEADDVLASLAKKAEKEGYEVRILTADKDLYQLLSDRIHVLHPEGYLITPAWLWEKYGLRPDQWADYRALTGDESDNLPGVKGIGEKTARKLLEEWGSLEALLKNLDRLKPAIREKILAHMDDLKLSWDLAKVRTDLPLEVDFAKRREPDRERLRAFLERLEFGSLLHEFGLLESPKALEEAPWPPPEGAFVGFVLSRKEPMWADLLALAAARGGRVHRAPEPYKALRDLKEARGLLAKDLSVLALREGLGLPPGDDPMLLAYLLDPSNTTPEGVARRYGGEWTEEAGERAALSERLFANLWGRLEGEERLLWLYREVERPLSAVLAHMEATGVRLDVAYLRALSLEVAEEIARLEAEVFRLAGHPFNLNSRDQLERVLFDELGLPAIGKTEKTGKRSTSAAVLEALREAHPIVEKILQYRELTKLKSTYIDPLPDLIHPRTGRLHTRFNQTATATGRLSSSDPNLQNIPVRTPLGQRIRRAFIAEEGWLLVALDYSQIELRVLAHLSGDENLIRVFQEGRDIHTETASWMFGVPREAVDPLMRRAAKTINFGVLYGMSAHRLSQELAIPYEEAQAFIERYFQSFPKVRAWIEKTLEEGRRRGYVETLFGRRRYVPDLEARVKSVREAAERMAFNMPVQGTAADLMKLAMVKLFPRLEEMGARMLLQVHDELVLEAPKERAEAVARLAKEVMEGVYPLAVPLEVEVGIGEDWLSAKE

## O=c1cc(CCl)c2ccc(O)cc2o1 [Compound 2a, 4-(Chloromethyl)-7-hydroxy-2H-chromen-2-one]
Taq DNA polymerase
  inhibitory activity against Taq DNA polymerase (in words): low or null in vitro activity

## O=c1cc(CCl)c2cc(O)ccc2o1 [Compound 2b, 4-(Chloromethyl)-6-hydroxy-2H-chromen-2-one]
Taq DNA polymerase
  inhibitory activity against Taq DNA polymerase (in words): low or null in vitro activity

## O=c1cc(CCl)c2ccc(O)c(O)c2o1 [Compound 2c, 4-(Chloromethyl)-7,8-dihydroxy-2H-chromen-2-one]
Taq DNA polymerase
  IC50: 142 ± 3.4 µM

## O=c1cc(CCl)c2c(O)cc(O)cc2o1 [Compound 2d, 4-(Chloromethyl)-5,7-dihydroxy-2H-chromen-2-one]
Taq DNA polymerase
  IC50: 20.7 ± 2.1 µM

## CC(=O)Oc1ccc2c(CSC(C)=O)cc(=O)oc2c1 [Compound 3c, 4-((Acetylthio)methyl)-2-oxo-2H-chromen-7-yl acetate]
Taq DNA polymerase
  IC50: 48.2 ± 1.2 µM

## CC(=O)SCc1cc(=O)oc2cc(O)ccc12 [Compound 3d, S-((7-Hydroxy-2-oxo-2H-chromen-4-yl)methyl) ethanethioate]
Taq DNA polymerase
  IC50: 143 ± 4.22 µM

## CC(=O)SCc1cc(=O)oc2ccc(O)cc12 [Compound 3e, S-((6-Hydroxy-2-oxo-2H-chromen-4-yl)methyl) ethanethioate]
Taq DNA polymerase
  IC50: 188 ± 19.4 µM

## COc1ccc2oc(=O)cc(CSC(C)=O)c2c1 [Compound 3f, S-((6-Methoxy-2-oxo-2H-chromen-4-yl)methyl) ethanethioate]
Taq DNA polymerase
  inhibitory activity against Taq DNA polymerase (in words): absence of activity

## CC(=O)Oc1ccc2oc(=O)cc(CSC(C)=O)c2c1 [Compound 3g, 4-((Acetylthio)methyl)-2-oxo-2H-chromen-6-yl acetate]
Taq DNA polymerase
  inhibitory activity against Taq DNA polymerase (in words): without activity; also recorded: did not show in vitro activity
SRP-ΔΔΔΔ (ΔΔΔΔpdr)
  cytotoxicity in ΔΔΔΔpdr strain (in words): cytotoxic

## C=CCCOc1ccc2ccc(=O)oc2c1 [Compound 4b, 7-(But-3-en-1-yloxy)-2H-chromen-2-one]
SRP-ΔΔΔΔ (ΔΔΔΔpdr)
  cytotoxicity in ΔΔΔΔpdr strain (in words): cytotoxic

## C=CCCCOc1ccc2ccc(=O)oc2c1 [Compound 4c, 7-(Pent-4-en-1-yloxy)-2H-chromen-2-one]
SRP-ΔΔΔΔ (ΔΔΔΔpdr)
  cytotoxicity in ΔΔΔΔpdr strain (in words): cytotoxic

## O=c1cc(OCCCC2CO2)c2ccccc2o1 (stereo not drawn) [Compound 5a, 4-(3-(Oxiran-2-yl)propoxy)-2H-chromen-2-one]
[1]
  activity in RT-PCR assay (in words): did not show activity
Δrad9 Δrad52 (ΔΔrad)
  cytotoxicity in ΔΔrad (in words): Cytotoxicity was observed
  DNA damage in S. cerevisiae (in words): showed DNA damaging activity

## O=c1ccc2ccc(OCCC3CO3)cc2o1 (stereo not drawn) [Compound 5b, 7-(2-(Oxiran-2-yl)ethoxy)-2H-chromen-2-one]
[1]
  activity in RT-PCR assay (in words): without activity
Δrad9 Δrad52 (ΔΔrad)
  cytotoxicity in ΔΔrad (in words): Cytotoxicity was observed
  DNA damage in S. cerevisiae (in words): caused DNA damage; also recorded: showed DNA damaging activity

## O=c1ccc2ccc(OCCCC3CO3)cc2o1 (stereo not drawn) [Compound 5c, 7-(3-(Oxiran-2-yl)propoxy)-2H-chromen-2-one]
Δrad9 Δrad52 (ΔΔrad)
  cytotoxicity in ΔΔrad (in words): Cytotoxicity was observed
  DNA damage in S. cerevisiae (in words): caused DNA damage; also recorded: showed DNA damaging activity

## CCCCOc1ccc2ccc(=O)oc2c1 [Compound 6a, 7-Butoxy-2H-chromen-2-one]
SRP-ΔΔΔΔ (ΔΔΔΔpdr)
  cytotoxicity in ΔΔΔΔpdr strain (in words): cytotoxic

## CCCCCCOc1ccc2ccc(=O)oc2c1 [Compound 6b, 7-(Hexyloxy)-2H-chromen-2-one]
SRP-ΔΔΔΔ (ΔΔΔΔpdr)
  cytotoxicity in ΔΔΔΔpdr strain (in words): cytotoxic

## CCCCCCCOc1ccc2ccc(=O)oc2c1 [Compound 6c, 7-(Heptyloxy)-2H-chromen-2-one]
SRP-ΔΔΔΔ (ΔΔΔΔpdr)
  cytotoxicity in ΔΔΔΔpdr strain (in words): cytotoxic

## CC(=O)OC[C@@H]1OC(Oc2ccc3ccc(=O)oc3c2)C(OC(C)=O)[C@H](OC(C)=O)C1OC(C)=O (stereo partly drawn) [Compound 7c, (2S,4R)-2-(Acetoxymethyl)-6-((2-oxo-2H-chromen-7-yl)oxy)tetrahydro-2H-pyran-3,4,5-triyl triacetate]
SRP-ΔΔΔΔ (ΔΔΔΔpdr)
  cytotoxicity in ΔΔΔΔpdr strain (in words): cytotoxic
